Data reported in ChEMBL document CHEMBL1938334, “Quinoline tricyclic derivatives. Design, synthesis and evaluation of the antiviral activity of three new classes of RNA-dependent RNA polymerase inhibitors” (Bioorg Med Chem, 2011).

What was measured:
[1] = Cytotoxicity against human MT4 cells after 96 hrs by MTT assay; format: cell-based
Procedure, shortened: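 Exponentially growing MT-4 cells seeded at 1×10^5 cells/mL in RPMI-1640 with 10% FBS, penicillin and streptomycin. Incubated with serial compound dilutions at 37 °C, 5% CO2 for 96 h; viability by MTT. CC50 by linear regression relative to untreated controls; mean of three independent determinations.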

[2] = tested on: Human immunodeficiency virus 1; assay: Antiviral activity against HIV1 3B infected in human MT4 cells assessed as inhibition of virus-induced cytopathogenicity after 4 days by MTT assay; format: functional, organism-based; details: Human immunodeficiency virus 1, 3B, MT4, 96 h
Procedure, shortened: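 MT-4 cells (1×10^4 per well) were infected with HIV-1 IIIB at 100 CCID50, m.o.i. 0.01, together with serial compound dilutions. Viability was read by MTT after 4 days at 37 °C. EC50 was taken by linear regression versus untreated controls. Mean of three determinations.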

[3] = Cytotoxicity against MDBK cells after 48 to 96 hrs by MTT assay; format: cell-based, Bos taurus; details: cattle
Procedure, shortened: (§1)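 MDBK seeded at 6×10^5 and BHK at 1×10^6 cells/mL in MEM-Earle's with L-glutamine, 1 mM pyruvate, kanamycin, plus 10% horse serum (MDBK) or 10% FBS (BHK). Cells were grown at 37 °C, 5% CO2 with serial compound dilutions (DMSO stocks diluted in medium). Viability by MTT after 48–96 h. CC50 was taken by linear regression versus untreated controls; three independent determinations.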

[4] = Antiviral activity against Bovine viral diarrhea virus 1-NADL infected in MDBK cells assessed as inhibition of virus-induced cytopathogenicity after 3 to 4 days by MTT assay; format: functional, cell-based; details: Bovine viral diarrhea virus isolates and strains
Procedure, shortened: (§2)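 Host cells were seeded in 96-well plates at 3×10^4 cells/well (MDBK) or 5×10^4 cells/well (BHK-21) and grown to confluent monolayers overnight. They were infected at m.o.i. 0.01 in maintenance MEM with 0.5% inactivated FBS. Serial compound dilutions were added after 1 h. Viability was read by MTT after 3–4 days at 37 °C. EC50 was taken by linear regression against untreated controls. Mean of three determinations.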

[5] = Cytotoxicity against BHK21 cells after 48 to 96 hrs by MTT assay; format: cell-based, Mesocricetus auratus, BHK-21; details: hamster; procedure, shortened: as §1
Yellow fever virus = assay: Antiviral activity against Yellow fever virus 17D Stamaril Pasteur J07B01 infected in hamster BHK21 cells assessed as inhibition of virus-induced cytopathogenicity after 3 to 4 days by MTT assay; format: functional, cell-based; details: Stamaril Pasteur J07B01, BHK-21; procedure, shortened: as §2
Reovirus sp. = assay: Antiviral activity against Reovirus type-1 3651 infected in hamster BHK21 cells assessed as inhibition of virus-induced cytopathogenicity after 3 to 4 days by MTT assay; format: functional, organism-based; details: Reovirus sp., 3651, BHK-21; procedure, shortened: as §2
[6] = Cytotoxicity against african green monkey Vero 76 cells after 48 to 96 hrs by crystal violet staining; format: cell-based; details: chlorocebus sabaeus
Procedure, shortened: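 Vero-76 cells were seeded at 4×10^5 cells/mL in D-MEM with L-glutamine, kanamycin and 10% FBS, then exposed to serial compound dilutions at 37 °C, 5% CO2 for 48–96 h. Viability was read by crystal violet staining. 50% cytotoxic concentration by linear regression relative to untreated controls; mean of three independent determinations.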

Coxsackievirus B5 = assay: Antiviral activity against Human coxsackievirus B5 Ohio-1 infected in african green monkey Vero 76 cells assessed as reduction of virus-induced plaque formation after 3 days using crystal violet staining; format: functional, organism-based; details: Enterovirus B, Ohio-1, Vero, 72 h
Poliovirus 1 = assay: Antiviral activity against Human poliovirus 1 strain Sabin Chat infected in african green monkey Vero 76 cells assessed as virus-induced reduction of plaque formation after 2 days using crystal violet staining; format: functional, cell-based; details: Enterovirus C, 48 h
Human orthopneumovirus = assay: Antiviral activity against Human respiratory syncytial virus A2 infected in african green monkey Vero 76 cells assessed as reduction of virus-induced plaque formation after 5 days using crystal violet staining; format: functional, organism-based; details: 120 h
[7] = tested on: Vesicular stomatitis Indiana virus; assay: Antiviral activity against clinical isolate Vesicular stomatitis Indiana virus infected in african green monkey Vero 76 cells assessed as reduction of virus-induced plaque formation after 2 days using crystal violet staining; format: functional, organism-based; details: 48 h
[8] = Antiviral activity against Vaccinia virus Lister Elstree infected in african green monkey Vero 76 cells assessed as reduction of virus-induced plaque formation after 3 days using crystal violet staining; format: functional, cell-based; details: 72 h
Human alphaherpesvirus 1 = assay: Antiviral activity against Human herpesvirus 1 strain KOS infected in african green monkey Vero 76 cells assessed as reduction of virus-induced plaque formation after 3 days using crystal violet staining; format: functional, organism-based; details: Human alphaherpesvirus 1, KOS, 72 h

Compound | CC50 at 96 h [1] [µM] | EC50 [2] [µM] | CC50 [3] [µM] | EC50 [4] [µM] | CC50 [5] [µM] | EC50 (Yellow fever virus) [µM] | EC50 (Reovirus sp.) [µM] | CC50 [6] [µM] | EC50 (Coxsackievirus B5) [µM] | EC50 (Poliovirus 1) [µM] | EC50 (Human orthopneumovirus) [µM] | EC50 [7] [µM] | EC50 [8] [µM] | EC50 (Human alphaherpesvirus 1) [µM]
Oc1ccnc2c(Cl)c3[nH]c(-c4ccccc4)nc3cc12 | > 100 | > 100 | > 100 | > 100 | 75 | > 75 | > 75 | > 100 | > 100 | > 100 | > 100 | > 100 | > 100 | > 100
O=C1Nc2ccc(Cl)cc2[C@@](C#CC2CC2)(C(F)(F)F)O1 [EFAVIRENZ] | 40 |  |  |  |  |  |  |  |  |  |  |  |  | 
CC(C)c1nc2cc3cccnc3c(Cl)c2[nH]c1=O | 48 | > 48 | 100 | 5 | > 100 | > 100 | 47 | > 100 | > 100 | > 100 | 38 | 62 | > 100 | > 100
Clc1c2ncccc2cc2nc(-c3ccccc3)[nH]c12 | 29 | > 29 | 65 | 4 | 35 | > 35 | 10 | > 100 | 36 | 53 | > 100 | > 100 | > 100 | > 100
O=c1cnn([C@@H]2O[C@H](CO)[C@@H](O)[C@H]2O)c(=O)[nH]1 [6-AZAURIDINE] |  |  |  |  |  |  |  | ≥ 12.5 |  |  | 1.2 |  |  | 
c1ccc(-c2nc3cc4cccnc4cc3[nH]2)cc1 | 28 | > 28 | 80 | 10 | 40 | > 40 | 13 | > 100 | 19 | 37 | > 100 | > 100 | > 100 | > 100
c1cnc2cc3[nH]cnc3cc2c1 | > 100 | > 100 | > 100 | > 100 | > 100 | > 100 | > 100 | > 100 | > 100 | > 100 |  | > 100 | > 100 | > 100
O=[N+]([O-])c1c2cccnc2c(Cl)c2[nH]n[n+]([O-])c12 | > 100 | > 100 | > 100 | > 100 | > 100 | > 100 |  | > 100 | > 100 | > 100 | > 100 | > 100 | > 100 | 
Clc1c2ncccc2cc2nccnc12 | 82 | > 82 | 6.5 | > 6.5 | 70 | > 70 | > 70 | 90 | 50 | > 90 | > 90 | > 90 | 57 | 90
CCc1nc2cc3cccnc3c(Cl)c2[nH]c1=O | 51 | > 51 | 75 | 6.5 | 95 | > 95 | 36 | 100 | > 100 | > 100 | 18 | 35 | > 100 | > 100
O=[N+]([O-])c1ccc(-c2nc3cc4cccnc4cc3[nH]2)cc1 | > 100 | > 100 | 90 | 20 | > 100 | > 100 | 67 | 95 | 35 | > 95 | > 95 | > 95 | > 95 | 
Clc1c2ncccc2cc2nn[nH]c12 | > 100 | > 100 | > 100 | > 100 | > 100 | > 100 | > 100 | > 100 | > 100 | > 100 | > 100 | > 100 | > 100 | > 100
C[C@@]1(O)[C@H](O)[C@@H](CO)O[C@H]1n1cnc2c(=O)[nH]c(N)nc21 [2'-B-METHYL-GUANOSINE] |  |  | > 10 | 1.1 | > 10 | 1.9 |  |  |  |  |  |  |  | 
O=c1[nH]c2cc3c(O)ccnc3c(Cl)c2nc1-c1ccccc1 | > 100 | > 100 | > 100 | 100 | > 100 | > 100 | > 100 | ≥ 100 | > 100 | > 100 | > 100 | > 100 | > 100 | ≥ 100
[O-][n+]1n[nH]c2c(Cl)c3ncccc3cc21 | > 100 | > 100 | > 100 | > 100 | > 100 | > 100 |  | > 100 | 86 | > 100 | > 100 | > 100 | > 100 | > 100
CC(=O)n1nnc2c(Cl)c3ncccc3cc21 | 46 | > 46 | 30 | > 30 | 72 | > 72 |  | > 100 | > 100 | > 100 | > 100 | > 100 | > 100 | > 100
c1cnc2cc3nccnc3cc2c1 | > 100 | > 100 | > 100 | > 100 | > 100 | > 100 |  | > 100 | > 100 | > 100 |  | > 100 | > 100 | > 100
C[C@@]1(O)[C@H](O)[C@@H](CO)O[C@H]1n1ccc(N)nc1=O |  |  |  |  | > 100 |  | 16 |  |  |  |  |  |  | 
[O-][n+]1n[nH]c2c(Cl)c3nccc(O)c3cc21 | > 100 | > 100 | > 100 | > 100 | > 100 | > 100 | > 100 | > 100 | > 100 | > 100 | > 100 | > 100 | > 100 | 
COc1c(C)c2c(c(O)c1C/C=C(\C)CCC(=O)O)C(=O)OC2 [MYCOPHENOLIC ACID] |  |  |  |  |  |  |  | ≥ 12.5 |  |  |  |  | 1.5 | 
O=[N+]([O-])c1ccc(-c2nc3cc4cccnc4cc3[nH]2)c2ccccc12 | 6 | > 6 | 18 | > 18 | > 100 | > 100 | 50 | > 100 | > 100 | > 100 | > 100 | > 100 | > 100 | 
C#C[C@@]1(O)[C@H](O)[C@@H](CO)O[C@H]1n1ccc(N)nc1=O [2'-ETHYNYL-D-CYTIDINE] |  |  |  |  |  |  |  | > 100 | 27 |  |  |  |  | 
Clc1c2ncccc2cc2nc[nH]c12 | > 100 | > 100 | > 100 | > 100 | > 100 | > 100 | > 100 | > 100 | > 100 | > 100 |  | > 100 | > 100 | > 100
Nc1nc2c(ncn2COCCO)c(=O)[nH]1 [ACYCLOVIR] |  |  |  |  |  |  |  | > 100 |  |  |  |  |  | 
